The IC50 is the midpoint of a concentration-inhibition curve. A lower IC50 goes with greater potency.

For one assay, the system named is MCF7. The assay is described as follows: Cytotoxic activity against human MCF7 cells after 48 hrs by MTT assay. Format: functional, cell-based. To be noted: MCF7, 48 h. The procedure, abridged: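 Modified MTT assay. Viable cells seeded at 1 × 10^4 per well in growth medium and incubated at 37 °C, 5% CO2. Samples dissolved in DMSO and diluted in growth medium to final concentrations of 5.0–150 µM. Optical density read on a microplate reader; IC50 values derived.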

The nature of assay [1]: Cytotoxicity activity against mouse LLC cells after 48 hrs by MTT assay. To be noted: Lewis lung carcinoma.

As for `CC1(C)CC[C@]2(C)CC[C@]3(C(=O)O)C(=CC[C@@H]4[C@@]5(C)CC[C@@H](O)[C@@](C)(C=O)[C@@H]5CC[C@]43C)[C@@H]2C1`, the IC50 in the assay on MCF7 is 47 µM; in assay [1], 39.2 µM.
With `C[C@@]1(C(=O)O)CC[C@]2(C)CC[C@]3(C)C(=CC[C@@H]4[C@@]5(C)CC[C@@H](O)[C@@](C)(C(=O)O)[C@@H]5CC[C@]43C)[C@@H]2C1`, the figures for the IC50 (with MCF7; in assay [1]) were 62.4 µM and 47.8 µM, respectively.
For `CC(=O)O[C@@H]1CC[C@@]2(C)[C@@H](CC[C@]3(C)[C@@H]2CC=C2[C@@H]4CC(C)(C)CC[C@]4(C)CC[C@]23C(=O)O)[C@]1(C)C(=O)O` the same measures were 58.4 µM and above 150 µM.
On the same counts, the results for `CC1(C)CC[C@]2(C)CC[C@]3(C(=O)O)C(=CC[C@@H]4[C@@]5(C)CC[C@@H](OC(=O)/C=C/c6ccc(O)c(O)c6)C(C)(C)[C@@H]5CC[C@]43C)[C@@H]2C1` are above 150 µM and above 150 µM.
For `CC(=O)O[C@@H]1CC[C@@]2(C)[C@@H](CC[C@]3(C)[C@@H]2CC=C2[C@@H]4C[C@](C)(C(=O)O)CC[C@]4(C)CC[C@]23C)[C@]1(C)C(=O)O` the same measures were above 150 µM and above 150 µM.
In the case of `C[C@@]1(C(=O)O)CC[C@]2(C)CC[C@]3(C)C(=CC[C@@H]4[C@@]5(C)CC[C@H](O)[C@@](C)(C(=O)O)[C@@H]5CC[C@]43C)[C@@H]2C1`, the IC50 (with MCF7; in assay [1]) was above 150 µM each time.
As for `CC1(C)CC[C@]2(C)CC[C@]3(C(=O)O)C(=CC[C@@H]4[C@@]5(C)CC[C@H]6OC(C)(C)OC[C@@]6(C)[C@@H]5CC[C@]43C)[C@@H]2C1`, the IC50 (with MCF7; in assay [1]) was above 150 µM in each case.
With `C[C@@]1(C(=O)O)CC[C@]2(C)CC[C@]3(C)C(=CC[C@@H]4[C@@]5(C)CC[C@H](O)[C@@](C)(CO)[C@@H]5CC[C@]43C)[C@@H]2C1`, the IC50 with MCF7 was 107 µM; in assay [1], above 150 µM.
On the same counts, the results for `CC1(C)CC[C@]2(C)CC[C@]3(C(=O)O)C(=CC[C@@H]4[C@@]5(C)CCC(=O)C(C)(C)[C@@H]5CC[C@]43C)[C@@H]2C1` are 53.6 µM and above 150 µM.
On the same counts, the results for `CC1(C)CC[C@]2(C)CC[C@]3(C(=O)O)C(=CC[C@@H]4[C@@]5(C)CCC(=O)[C@@](C)(CO)[C@@H]5CC[C@]43C)[C@@H]2C1` are 39.2 µM and 6.56 µM.
In the case of `CC1(C)[C@@H](O)CC[C@]2(C)[C@H]3CC=C4[C@@H]5C[C@](C)(C(=O)O)CC[C@]5(C)CC[C@@]4(C)[C@]3(C)CC[C@@H]12`, the IC50 was above 150 µM in the assay on MCF7 and 16.6 µM in assay [1].
With `CC1(C)CC[C@]2(C)CC[C@]3(C(=O)O)C(=CC[C@@H]4[C@@]5(C)CC[C@H](O)C(C)(C)[C@@H]5CC[C@]43C)[C@@H]2C1`, the half-inhibitory concentration (IC50) in the assay with MCF7 was above 150 µM; in assay [1], 7.63 µM.
Turning to `CC1(C)CC[C@]2(C)CC[C@]3(C(=O)O)C(=CC[C@@H]4[C@@]5(C)CC[C@@H](O)[C@@](C)(CO)[C@@H]5CC[C@]43C)[C@@H]2C1` [ACERIPHYLLIC ACID A], the IC50 with MCF7 is above 150 µM; in assay [1], 8.36 µM.
For `CC1(C)CC[C@]2(C(=O)O)CC[C@]3(C)C(=CC[C@@H]4[C@@]5(C)CC[C@H](O)C(C)(C)[C@@H]5CC[C@]43C)[C@@H]2C1` [OLEANOLIC_ACID] the same measures were above 150 µM and above 150 µM.
